Data taken from ChEMBL document CHEMBL3232894, “Discovery of AMG 925, a FLT3 and CDK4 dual kinase inhibitor with preferential affinity for the activated state of FLT3” (J Med Chem, 2014).

Experiments:
[1] = target: T1, Receptor-type tyrosine-protein kinase FLT3 (Homo sapiens, UniProt P36888, ITD); experiment: Binding affinity to FLT3 ITD mutant (unknown origin)
MOLM-13 [2] = experiment: Antiproliferative activity against human MOLM13 cells harboring FLT3 ITD mutant assessed as incorporation of [3H]thymidine into DNA after […] by beta-plate counting analysis; assay type: functional, cell-based
[3] = target: T1, Receptor-type tyrosine-protein kinase FLT3; experiment: Inhibition of FLT3 ITD mutant in human MOLM13 cells assessed as inhibition of STAT5 phosphorylation at Tyr694 after 24 hrs; assay type: cell-based, MOLM-13
[4] = Oral bioavailability in cynomolgus monkey; assay type: ADME, organism-based, Macaca fascicularis; settings: in vivo
Procedure, shortened: (§1)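 Intravenous and oral (gavage, solution) PK in rat, dog and cynomolgus monkey. The rat vehicle for both routes was water/acetate/tween at pH 4, 96/3/1 (v/v/v). Dog and monkey iv doses used 40% PG aqueous solution at pH 2, and their oral doses used 20% captisol aqueous solution.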

[5] = target: Cyclin-dependent kinase 4/cyclin D1 (Homo sapiens, UniProt P11802); experiment: Inhibition of CDK4/cyclin D1 (unknown origin) using Rb as substrate after 60 mins by scintillation counting analysis in presence of [r-33P]ATP; assay type: protein-complex assay
Chain of Cyclin-dependent kinase 4/cyclin D1 (P11802 whole entry): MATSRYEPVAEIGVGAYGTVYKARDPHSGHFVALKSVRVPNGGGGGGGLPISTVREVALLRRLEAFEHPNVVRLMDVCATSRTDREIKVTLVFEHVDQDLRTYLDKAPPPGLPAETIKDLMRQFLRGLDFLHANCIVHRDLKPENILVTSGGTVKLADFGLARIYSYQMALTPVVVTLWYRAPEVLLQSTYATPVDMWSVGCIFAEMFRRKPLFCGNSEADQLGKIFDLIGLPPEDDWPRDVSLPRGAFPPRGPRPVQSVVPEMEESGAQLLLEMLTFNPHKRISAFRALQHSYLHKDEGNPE
Chain of Cyclin-dependent kinase 4/cyclin D1 (P24385 whole entry, further chain): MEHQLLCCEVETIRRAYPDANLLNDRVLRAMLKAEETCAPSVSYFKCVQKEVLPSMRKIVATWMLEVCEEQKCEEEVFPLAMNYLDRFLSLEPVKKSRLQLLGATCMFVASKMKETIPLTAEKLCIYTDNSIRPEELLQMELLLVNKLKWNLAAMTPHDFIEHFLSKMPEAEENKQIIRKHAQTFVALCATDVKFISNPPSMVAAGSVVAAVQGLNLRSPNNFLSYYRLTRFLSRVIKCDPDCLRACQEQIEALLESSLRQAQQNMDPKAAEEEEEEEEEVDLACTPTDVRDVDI

Mus musculus = experiment: Toxicity in CrTac:NCR-Foxn1nu (NCR) nude mouse xenografted with human MOLM13 cells assessed as body weight loss at 25 to 150 mg/kg, po administered qd for 8 days; assay type: organism-based, MOLM-13; parameters: dose 25-150 mg/kg, route oral; settings: in vivo, 192 h
Procedure, shortened: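 Body weight tracked throughout the 8-day once-daily oral study in NCR nude mice carrying MOLM13 xenografts. Doses were 25, 50, 75 and 150 mg/kg, with a vehicle control.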

[6] = Oral bioavailability in dog; assay type: ADME, organism-based, Canis lupus familiaris; settings: in vivo; procedure, shortened: as §1
[7] = target: Receptor-type tyrosine-protein kinase FLT3 (Homo sapiens, UniProt P36888, N841I); experiment: Binding affinity to FLT3 N841I mutant (unknown origin)
[8] = Volume of distribution at steady state in iv dosed rat; assay type: ADME, organism-based; settings: in vivo, read-out: Vdss; procedure, shortened: as §1
[9] = Elimination half-life in iv dosed cynomolgus monkey; assay type: ADME, organism-based, Macaca fascicularis; settings: in vivo, read-out: beta t1/2 (converted); procedure, shortened: as §1
[10] = Clearance in iv dosed cynomolgus monkey; assay type: ADME, organism-based, Macaca fascicularis; settings: in vivo; procedure, shortened: as §1
[11] = target: Receptor-type tyrosine-protein kinase FLT3 (Homo sapiens, UniProt P36888, K663Q); experiment: Binding affinity to FLT3 K663Q mutant (unknown origin)
MOLM-13 [12] = experiment: Induction of apoptosis in human MOLM13 cells harboring FLT3 ITD mutant at 1 uM after 48 hrs by Annexin V/Sytox Green staining based flow cytometry; assay type: functional
Procedure, shortened: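 MOLM13, sorafenib-resistant MOLM13 and U937 cells were each exposed to compound at 1 μM for 48 h. Cells were then stained with Annexin V/Sytox Green and analysed by flow cytometry. Readout is apoptotic cells as a percentage of all cells analysed.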

MOLM-13 [13] = experiment: cells; settings: Homo sapiens
[14] = target: Cyclin-dependent kinase 1/cyclin B1 (Homo sapiens, UniProt P06493); experiment: Inhibition of CDK1/cyclin B (unknown origin) using histone H1 as substrate after 60 mins by scintillation counting analysis in presence of [r-33P]ATP; assay type: protein-complex assay
Chain of Cyclin-dependent kinase 1/cyclin B1 (P06493 whole entry): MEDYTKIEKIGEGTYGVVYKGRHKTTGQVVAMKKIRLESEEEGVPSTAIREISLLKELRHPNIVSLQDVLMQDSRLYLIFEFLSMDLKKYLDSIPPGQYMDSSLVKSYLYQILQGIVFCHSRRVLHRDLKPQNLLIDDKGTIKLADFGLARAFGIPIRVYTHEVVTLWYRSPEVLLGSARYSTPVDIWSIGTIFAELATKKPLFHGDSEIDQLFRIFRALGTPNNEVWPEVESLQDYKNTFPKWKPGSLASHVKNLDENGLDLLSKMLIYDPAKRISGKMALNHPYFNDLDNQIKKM
Chain of Cyclin-dependent kinase 1/cyclin B1 (P14635 whole entry, further chain): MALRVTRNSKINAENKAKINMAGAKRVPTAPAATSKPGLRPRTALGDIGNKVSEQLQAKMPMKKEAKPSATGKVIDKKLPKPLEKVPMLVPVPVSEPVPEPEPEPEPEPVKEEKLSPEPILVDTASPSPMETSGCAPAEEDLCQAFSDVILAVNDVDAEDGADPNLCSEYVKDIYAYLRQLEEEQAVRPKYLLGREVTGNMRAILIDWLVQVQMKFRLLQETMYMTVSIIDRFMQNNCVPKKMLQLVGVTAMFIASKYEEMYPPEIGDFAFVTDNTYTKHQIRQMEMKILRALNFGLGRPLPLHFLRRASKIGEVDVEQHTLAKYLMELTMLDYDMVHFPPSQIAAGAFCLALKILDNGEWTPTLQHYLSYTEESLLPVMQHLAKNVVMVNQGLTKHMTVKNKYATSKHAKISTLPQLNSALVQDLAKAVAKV

[15] = target: Receptor-type tyrosine-protein kinase FLT3 (Homo sapiens, UniProt P36888, D835Y); experiment: Binding affinity to FLT3 D835Y mutant (unknown origin)
[16] = Elimination half-life in iv dosed rat; assay type: ADME, organism-based; settings: in vivo, read-out: beta t1/2 (converted); procedure, shortened: as §1

- Kd [1]: 4 nM
- IC50 (MOLM-13 [2]): 28 nM
- IC50 [3]: 5 nM
- bioavailability [4]: 44%
- IC50 [5]: 3 nM
- bioavailability [6]: 100%
- Kd [7]: 4 nM
- Vd [8]: 1.8 L/kg
- half-life [9]: 396 min
- clearance [10]: 23.7 mL/min/kg
- Kd [11]: 4 nM
- IC50 (MOLM-13 [13]): 23 nM
- IC50 [14]: 2220 nM
- Kd [15]: 1 nM
- half-life [16]: 330 min
SMILES: C[C@H]1CC[C@H](n2c3cnccc3c3cnc(Nc4ccc5c(n4)CCN(C(=O)CO)C5)nc32)CC1
- Activity (Mus musculus): 10%
- Activity (MOLM-13 [12]): 82.3%
